Screening data from PubChem BioAssay.
Most compounds without a hit are left out; they make up all but 1.1% or so of the library.
iPSC survival up = enhancers of single-cell hiPSC survival, primary screen, ATPlite luminescence; 100% = ROCK inhibitor wells, 0% = DMSO; 360,000 compounds, 0.044% hits; survival enhancement, % at 20 µM; AID 602274, 2012; in the data active = survival enhancement above about 18%;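 note: cells exposed to compounds for 16 hours before the ATP read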
FAS TE block = FAS thioesterase domain inhibitors, primary screen, biochemical, fluorescence intensity, uHTS. Fatty acid synthase (Homo sapiens), P49327. recombinant FAS-TE, OMFH fluorogenic substrate, fluorescence endpoint. inhibition, % at 15 µM. 360,000 compounds, 0.67% hits. AID 602261, 2012;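 active = compounds whose normalised, plate-corrected inhibition of enzyme fluorescence in the single-dose primary screen is 50% or more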;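 note: 0% = DMSO with enzyme and 100% = substrate without enzyme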
ABCB6 inh MLPCN = ABCB6 transporter inhibitors, primary screen, K562-ABCB6 cells, flow cytometry, MLPCN library; 360,000 compounds, 0.19% hits; fluorescence ratio to DMSO, % at 10 µM; K562-ABCB6 porphyrin accumulation, 1 h; stronger effect = lower value;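 active = fluorescence ratio to DMSO below 75%, the collection mean minus 3 SD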;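 note: signal is porphyrin accumulated inside mitochondria; 100% equals median channel fluorescence of DMSO control wells; lower ratio means ABCB6 inhibition with less porphyrin fluorescence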
SENP1 inh = human SENP1 catalytic domain inhibitors, primary screen, biochemical, FRET, uHTS; Sentrin-specific protease 1 (Homo sapiens), Q9P0U3; recombinant SENP1 catalytic domain, CyPet-SUMO1-YPet FRET cleavage; inhibition, % at 10 µM; 360,000 compounds, 0.21% hits;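 active = inhibition at least 30% at 10 µM, raw YFP signal under a set limit, fluorescence ratio 0.5 to 1.5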;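 note: 0% = enzyme with DMSO and 100% = no enzyme wells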
Target sequence (Q9P0U3 419-644 limits assumed): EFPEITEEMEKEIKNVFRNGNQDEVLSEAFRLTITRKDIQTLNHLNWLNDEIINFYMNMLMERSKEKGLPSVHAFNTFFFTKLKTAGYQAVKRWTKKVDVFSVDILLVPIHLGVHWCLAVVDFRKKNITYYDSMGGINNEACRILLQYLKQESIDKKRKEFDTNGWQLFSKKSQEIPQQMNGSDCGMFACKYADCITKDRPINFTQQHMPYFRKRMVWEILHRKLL
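material = recombinant human SENP1 catalytic domain, His6-tagged | quantity = 20 pM enzyme | reagent = 25 nM SUMO1 FRET substrate | compound dosing = 10 µM single point, 0.5% DMSO | timing = 50 min enzyme reaction, room temperature, light-protected | detection = FRET, CFP and YFP emission | control set = no-enzyme low, enzyme-DMSO high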
FAS-TE conf = FAS thioesterase domain inhibitors, confirmation, biochemical, fluorescence intensity, single concentration. shares compounds with FAS TE block. recombinant FAS-TE, OMFH fluorogenic substrate. inhibition, % at 15 µM. 2,300 compounds, 45% hits. AID 624325, 2012;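 active = compounds inhibiting the enzyme by at least 50% at 15 µM in any one of the replicates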;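 note: 0% = enzyme with DMSO only and 100% = wells lacking enzyme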
Starred values were filed as active, the others as inactive; x = not tested or not shown.

SMILES | iPSC survival up | FAS TE block | ABCB6 inh MLPCN | SENP1 inh | FAS-TE conf
COc1ccc(NC(=O)C(OC)c2ccccc2)cc1Cl (stereo not drawn) | -1.7 | -5.4 | 96.0 | 2.4 | x
CCc1nnc(NC(=O)CC(C)c2ccccc2)s1 (stereo not drawn) | -0.3 | -0.6 | 95.0 | -0.3 | x
O=C(COC(=O)c1cc([N+](=O)[O-])ccc1NCCO)c1ccccc1 | 0.8 | 59.3* | 98.0 | 4.3 | 67.8*
O=C(OCc1cccc(Cl)c1)c1cc([N+](=O)[O-])ccc1N1CCOCC1 | -0.1 | 58.8* | 99.0 | -0.4 | 41.0
Cc1ccc(N2C(=O)[C@@H]3[C@H](C2=O)C2c4ccccc4C=NN2[C@@H]3C(=O)c2ccc(Cl)cc2)cc1 (stereo partly drawn) | 1.8 | 82.3* | 105.0 | 14.2 | -0.3
O=C(Nc1cc(S(=O)(=O)Nc2ccc(Cl)cc2)ccc1O)c1ccc(S(=O)(=O)N2CCCCCC2)cc1 | 1.2 | -13.0 | 97.0 | 2.8 | x
Cc1ccccc1CS(=O)(=O)c1nnc([C@H](Cc2ccccc2)NC(=O)OC(C)(C)C)o1 | -1.9 | 63.6* | 94.0 | -0.7 | 26.8*
COc1ccc(/C=N\NC(=O)CNC(=O)C(c2ccccc2)c2ccccc2)cc1[N+](=O)[O-] | -2.2 | 54.3* | 94.0 | 0.6 | 41.6*
CCOC(=O)C1CCN(S(=O)(=O)c2ccc(C)cc2)CC1 | -1.0 | 1.8 | 109.0 | 2.3 | x
Cc1ccc(Cl)c(NC(=O)COC(=O)c2ccccc2C(=O)c2ccc(Cl)c([N+](=O)[O-])c2)c1Cl | 12.9 | 22.5 | 99.0 | 0.8 | x
CC(OC(=O)c1cccc([N+](=O)[O-])c1)C(=O)N1CCc2ccccc21 (stereo not drawn) | -0.6 | 77.3* | 90.0 | 2.7 | 58.7*
O=C(O)C1(c2ccccc2)CCN(S(=O)(=O)c2ccc(F)c(F)c2)CC1 | -0.2 | -5.6 | 93.0 | -0.5 | x
O=C1CN(C(=O)c2cc([N+](=O)[O-])ccc2Cl)C(c2ccccc2)c2cc(F)ccc2N1 (stereo not drawn) | 0.1 | 85.5* | 96.0 | 1.3 | 88.2*
CC(C(=O)NCCC1=CCCCC1)c1ccc([N+](=O)[O-])cc1 (stereo not drawn) | -2.3 | 69.6* | 101.0 | -1.5 | 68.9*
Cc1ccc(S(=O)(=O)Nc2ccc3c(c2)C(=O)N([C@@H](C)CO)C[C@@H](C)[C@@H](CN(C)S(=O)(=O)c2ccccc2)OCCCC[C@H](C)O3)cc1 | -1.9 | 79.4* | 94.0 | -0.7 | -1.5
Cc1nc2scc(-c3ccccc3)c2c(=O)o1 | 1.0 | 50.6* | 91.0 | 1.4 | 73.1*
COc1cc(CN(C)c2ccc(S(=O)(=O)N3CCCC3)cn2)ccc1OC(F)F | -0.4 | 68.3* | 101.0 | 0.8 | 21.6
O=C(CC1C[C@H](C(=O)N2CCOCC2)[C@@]2(CCC3CCCC3)c3[nH]c4ccccc4c3CCN2C1=O)NCCCn1ccnc1 (stereo partly drawn) | 0.7 | 68.9* | 88.0 | 1.6 | 64.3*
COCCn1c(=NC(=O)c2ccc(S(=O)(=O)N3CCCc4ccccc43)cc2)sc2cc(S(C)(=O)=O)ccc21 | -1.1 | 83.5* | 102.0 | -1.0 | 32.0*
CCOC(=O)N1CCN(S(=O)(=O)N2CCCC(C(=O)NCCc3ccc(C)cc3)C2)CC1 (stereo not drawn) | -0.2 | -3.3 | 98.0 | 1.6 | x
COc1ccc(NC(=O)N2CCCC2C(=O)Nc2ccc(C)cc2C)cc1 (stereo not drawn) | 0.2 | -4.7 | 96.0 | -2.5 | x
O=C(Nc1cc(S(=O)(=O)N2CCOCC2)ccc1O)c1ccc2c(c1)S(=O)(=O)c1ccccc1C2=O | -0.6 | 57.4* | 92.0 | 3.6 | 30.5
Cc1cc(Cl)ccc1NC(=O)COC(=O)c1cc([N+](=O)[O-])ccc1N1CCOCC1 | 0.4 | 76.7* | 95.0 | 1.1 | 79.2*
O=C(/C=C/c1cccc([N+](=O)[O-])c1)NCCSCc1ccccc1Cl | -0.6 | 75.4* | 84.0 | 2.8 | 8.5
COC(=O)CCCn1cc(CN2CC(N3CCN(Cc4cccc(C)c4)CC3)CS2(=O)=O)nn1 (stereo not drawn) | 1.0 | -7.2 | 101.0 | -0.5 | x
SMILES | iPSC survival up | FAS TE block | ABCB6 inh MLPCN | SENP1 inh | FAS-TE conf
CC(C)(CC(=O)N1CCN(c2ccc(Cl)cc2)CC1)CC1=NS(=O)(=O)c2ccccc2N1 | -1.1 | 21.2 | 99.0 | 2.1 | x
O=C(CCCc1c[nH]c2ccccc12)NCc1ccccc1C(F)(F)F | -0.1 | 11.3 | 99.0 | -1.1 | x
Cc1ccc(S(=O)(=O)Nc2ccccc2C(=O)Nc2nc(-c3ccc(F)cc3)cs2)cc1 | 2.3 | 56.0* | 94.0 | -10.8 | 57.5*
CCC(C(=O)NCc1ccccc1)n1c(CSCCOc2ccccc2)nc2ccccc21 (stereo not drawn) | x | x | x | 0.0 | x
O=[N+]([O-])c1ccc(-c2nc(NCC3CCCO3)c3ccccc3n2)cc1 (stereo not drawn) | 0.1 | 60.3* | 91.0 | 1.4 | 16.2
O=C(C[C@H]1C/C=C\CC[C@H](Cc2ccc(F)cc2)C(=O)OC[C@@H]2CCCN2C1=O)N[C@H](CO)Cc1ccccc1 | 0.0 | -13.3 | 99.0 | 2.0 | x
CCOC(=O)C(CC)n1cnc2c(nnn2-c2ccc(F)cc2)c1=O (stereo not drawn) | -0.2 | -7.2 | 101.0 | -0.4 | x
Cc1ccc(CNC(=O)CCc2nnc3ccc(N4CCC5(CC4)OCCO5)nn23)cc1 | 0.0 | -0.1 | 100.0 | -2.9 | x
O=C(CSc1nc2nc(-c3cccs3)cc(C(F)(F)F)c2c(=O)[nH]1)C(F)(F)F | 0.0 | -1.2 | 87.0 | -133.2 | x
Cc1ccccc1C(=O)N1CCC(C(=O)N2CCN(S(=O)(=O)c3ccccc3F)CC2)CC1 | -0.2 | -3.1 | 97.0 | 0.6 | x
C[C@@H]1CN([C@@H](C)CO)C(=O)c2cc(NC(=O)C3CCCCC3)ccc2O[C@@H](C)CCCCO[C@H]1CN(C)S(=O)(=O)c1ccc(Cl)cc1 | -0.1 | 81.0* | 103.0 | 2.0 | 8.3
COc1cc(/C=C2\SC(=S)N(NC(=O)c3ccc(O)cc3)C2=O)ccc1O | 0.0 | -5.0 | 374.0 | 13.1 | x
CCOc1ccc(S(=O)(=O)Nc2ccc(C(=O)N/N=C/c3c(C)nn(-c4ccccc4)c3N3CCCC3)cc2)cc1 | -0.5 | 54.6* | 97.0 | 2.5 | 0.1
CCc1ccc(NC(=O)c2ccc3c(=O)n4c(nc3c2)CCCCC4)cc1 | -0.7 | 7.6 | 99.0 | 0.5 | x
COc1ccc(C(=O)Nc2ccccc2N2CCCCC2)cc1[N+](=O)[O-] | 2.0 | 57.4* | 107.0 | 1.3 | 31.1
O=C(O)c1ccccc1N=Cc1c(O)n(-c2nccs2)c(=O)c2ccccc12 | 1.3 | -6.7 | 95.0 | -58.2 | x
NC(=O)C1(N2CCCCC2)CCN(C(=O)CSc2nc3ccccc3s2)CC1 | 9.8 | -7.7 | 96.0 | -1.0 | x
